In ChEMBL document CHEMBL4152387, “Discovery of a Potent Grp94 Selective Inhibitor with Anti-Inflammatory Efficacy in a Mouse Model of Ulcerative Colitis” (J Med Chem, 2018):
pKd: −log10 of the molar value. Active and inactive are the calls of the source. The calls are words filed in the database; no cut-off is given here.

Legend:
[1] = system: Mus musculus; test: Anti-inflammatory activity in ip dosed C57BL/6 mouse model of DSS-induced ulcerative colitis assessed reduction in TNFalpha levels in serum co-administrated once daily with DSS measured on day 7 post dose by ELISA; type: functional, organism-based
How it was run: (§1)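 DSS colitis in male C57BL/6 mice (3% DSS in water, 7 days, ip qd co-dosing, vehicle controls). Serum and colons taken at sacrifice on day 7; colon homogenate supernatants and serum assayed for mouse TNFα and IL-6 by ELISA kits; n = 5 samples per group.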

[2] = target: T1, Heat shock protein HSP 90-alpha (Homo sapiens, UniProt P07900); test: Inhibition of FITC-geldanamycin binding to human His-tagged HSP90alpha N-terminal domain (1 to 236 residues) expressed in Escherichia coli BL21star (DE3) at 100 uM after 4 hrs by FP assay relative to control
How it was run: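 Hsp90αN (15 nM final) with GM-FITC (6 nM final) and compound in HEPES/KCl/MgCl2 buffer pH 7.4 with NP40, DTT, BGG; 4 h at 4 °C in dark; FP at ex 485/em 535 nm; inhibition computed against GM-FITC-only and protein-plus-probe controls; n = 3.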

[3] = system: Mus musculus; test: Anti-inflammatory activity in C57BL/6 mouse model of DSS-induced ulcerative colitis assessed reduction in TLR2 expression in colonic tissues at 10 to 30 mg/kg, ip qd co-administrated with DSS measured on day 7 post dose; type: functional, organism-based
How it was run: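 DSS colitis in male C57BL/6 mice (3% DSS, 7 days, ip qd 10 or 30 mg/kg, vehicle controls); colons flash-frozen at day 7, homogenized in lysis buffer with protease/phosphatase inhibitors. Equal protein by BCA run on SDS-PAGE, PVDF, 1% BSA block, primary antibodies 37 °C 1 h then 4 °C overnight, DyLight 800 secondary, infrared scan; β-actin loading control.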

[4] = system: Mus musculus; test: Anti-inflammatory activity in C57BL/6 mouse model of DSS-induced ulcerative colitis assessed reduction in colon shortening at 10 to 30 mg/kg, ip qd co-administrated with DSS measured on day 7 post dose; type: functional, organism-based
How it was run: (§2)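 Male C57BL/6 mice (20−22 g), n = 8 per group, 3% DSS in drinking water 7 days plus ip qd dosing at 10 or 30 mg/kg; vehicle controls. Sacrificed at day 7, colons collected; colon length measured and H&E-stained colon sections examined.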

[5] = system: Mus musculus; test: Anti-inflammatory activity in C57BL/6 mouse model of DSS-induced ulcerative colitis assessed mortality at 10 mg/kg, ip qd co-administrated with DSS measured on day 7 post dose; type: functional, organism-based
How it was run: (§3)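 Male C57BL/6 mice (20−22 g), randomized, n = 8 per group; 3% DSS (36−50 KD) in drinking water for 7 days, with compound given ip once daily alongside; normal and disease controls received vehicle. Deaths counted at day 7.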

[6] = target: T1, Heat shock protein HSP 90-alpha; test: Binding affinity to human His-tagged HSP90alpha N-terminal domain (1 to 236 residues) expressed in Escherichia coli BL21star (DE3) dissociation constant by biolayer interferometry; conditions: read-out: K
How it was run: (§4)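 Biotinylated His-tagged N-terminal protein, labelled in PBS pH 7.4 at one molar ratio with excess biotin removed by overnight dialysis, was loaded at 400 nM final onto streptavidin biosensors pre-wetted 10 min in kinetics buffer (PBS, 0.05% BSA, 0.01% Tween-20). Four compound concentrations in kinetics buffer were then tested for binding, with all data collected at 30 °C.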

[7] = system: Mus musculus; test: Anti-inflammatory activity in C57BL/6 mouse model of DSS-induced ulcerative colitis assessed reduction in disease activity index at 10 to 30 mg/kg, ip qd co-administrated with DSS measured until day 7 post dose; type: functional, organism-based
How it was run: (§5)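 Male C57BL/6 mice (20−22 g), n = 8 per group, 3% DSS in drinking water for 7 days with ip qd dosing at 10 or 30 mg/kg; vehicle for normal and disease controls. Body weight, stool consistency and rectal bleeding recorded daily; DAI scored from weight loss, stool consistency and stool blood.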

[8] = system: Mus musculus; test: Subacute toxicity in C57BL/6 mouse assessed as behavioral abnormalities at 30 to 90 mg/kg, ip qd for 2 weeks; type: organism-based; conditions: in vivo, 336 h
[9] = target: T1, Heat shock protein HSP 90-alpha; test: Inhibition of HSP90alpha in human PANC1 cells assessed as up-regulation of Hsp70 at 1 to 5 uM after 36 hrs by Western blot analysis; type: cell-based
How it was run: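 Panc-1 cells treated 36 h; total protein lysate with protease/phosphatase inhibitors; equal protein by BCA on SDS-PAGE, PVDF, Western blot for Hsp70 and Akt, β-actin loading control; AT13387 reference.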

[10] = target: Endoplasmin (Homo sapiens, UniProt P14625); test: Inhibition of GRP94 in human PANC1 cells assessed as down-regulation of integrin alpha2 levels after 36 hrs by Western blot analysis; type: cell-based
Chain of Endoplasmin (P14625 whole entry): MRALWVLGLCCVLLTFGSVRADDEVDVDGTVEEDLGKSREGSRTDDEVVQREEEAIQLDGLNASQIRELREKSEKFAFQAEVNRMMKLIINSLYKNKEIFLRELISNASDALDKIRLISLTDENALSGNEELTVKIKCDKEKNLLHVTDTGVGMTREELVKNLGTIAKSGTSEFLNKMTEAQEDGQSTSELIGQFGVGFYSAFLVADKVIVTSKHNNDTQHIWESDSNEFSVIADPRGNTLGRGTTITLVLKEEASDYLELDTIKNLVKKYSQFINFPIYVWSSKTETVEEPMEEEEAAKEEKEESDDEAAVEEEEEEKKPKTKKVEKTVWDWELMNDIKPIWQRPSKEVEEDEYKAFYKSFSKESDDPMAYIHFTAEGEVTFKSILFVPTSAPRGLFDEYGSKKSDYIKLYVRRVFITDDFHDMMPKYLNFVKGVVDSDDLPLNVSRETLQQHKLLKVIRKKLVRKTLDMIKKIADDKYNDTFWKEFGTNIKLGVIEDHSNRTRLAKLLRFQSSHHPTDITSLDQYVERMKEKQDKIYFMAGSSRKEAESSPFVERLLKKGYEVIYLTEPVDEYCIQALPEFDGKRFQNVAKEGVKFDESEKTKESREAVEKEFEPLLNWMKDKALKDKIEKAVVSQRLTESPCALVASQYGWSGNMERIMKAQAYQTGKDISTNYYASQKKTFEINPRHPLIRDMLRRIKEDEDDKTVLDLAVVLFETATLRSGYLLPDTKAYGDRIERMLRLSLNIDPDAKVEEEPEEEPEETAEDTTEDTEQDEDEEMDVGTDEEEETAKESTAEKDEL
How it was run: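 Panc-1 cells treated 36 h at indicated concentrations; cell surface protein extracted with a membrane-fractionation kit; Western blot for integrin α2 and αL with β-actin loading control, infrared fluorescent secondary detection.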

[11] = Ratio of Kd for human His-tagged biotinylated HSP90alpha N-terminal domain (1 to 236 residues) to Kd for dog His-tagged biotinylated GRP94 N41 deletion mutant (69 to 337 residues)
[12] = system: Mus musculus; test: Subacute toxicity in C57BL/6 mouse assessed as body weight loss at 30 to 90 mg/kg, ip qd for 2 weeks measured every other day; type: organism-based; conditions: in vivo, 336 h
[13] = system: Mus musculus; test: Anti-inflammatory activity in ip dosed C57BL/6 mouse model of DSS-induced ulcerative colitis assessed reduction in IL6 levels in colonic tissues co-administrated once daily with DSS measured on day 7 post dose by ELISA; type: functional, organism-based; how it was run: as §1
[14] = target: T1, Heat shock protein HSP 90-alpha; test: Binding affinity to human His-tagged HSP90alpha N-terminal domain (1 to 236 residues) expressed in Escherichia coli BL21star (DE3) association constant by biolayer interferometry; conditions: read-out: K; how it was run: as §4
[15] = system: Mus musculus; test: Anti-inflammatory activity in C57BL/6 mouse model of DSS-induced ulcerative colitis assessed reduction in body weight loss at 10 to 30 mg/kg, ip qd co-administrated with DSS measured until day 7 post dose; type: functional, organism-based; how it was run: as §5
[16] = species: Canis lupus familiaris; test: Binding affinity to dog His-tagged biotinylated GRP94 N41 deletion mutant (69 to 337 residues) expressed in Escherichia coli BL21star (DE3) assessed as association constant by biolayer interferometry
How it was run: (§6)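 His-tagged Grp94N biotinylated at one molar ratio in PBS pH 7.4, dialysed overnight, loaded at 400 nM on streptavidin biosensors after 10 min prewetting in PBS, 0.05% BSA, 0.01% Tween-20. Four compound concentrations in this buffer tested; binding recorded at 30 °C by biolayer interferometry.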

[17] = system: Mus musculus; test: Anti-inflammatory activity in C57BL/6 mouse model of DSS-induced ulcerative colitis assessed reduction in colonic tissue damage at 10 to 30 mg/kg, ip qd co-administrated with DSS measured on day 7 post dose; type: functional, organism-based; how it was run: as §2
[18] = system: Mus musculus; test: Subacute toxicity in C57BL/6 mouse assessed as effect on heart at 30 to 90 mg/kg, ip qd for 2 weeks by hematoxylin and eosin staining analysis; type: organism-based; conditions: in vivo, 336 h
[19] = Binding affinity to dog His-tagged biotinylated GRP94 N41 deletion mutant (69 to 337 residues) expressed in Escherichia coli BL21star (DE3) by biolayer interferometry; parameters: species or system Canis lupus familiaris; how it was run: as §6
[20] = system: Mus musculus; test: Anti-inflammatory activity in C57BL/6 mouse model of DSS-induced ulcerative colitis assessed mortality at 30 mg/kg, ip qd co-administrated with DSS measured on day 7 post dose; type: functional, organism-based; how it was run: as §3

With `CC(C)c1ccc(-c2ccc(N[C@H]3CC[C@H](O)CC3)c(C(N)=O)c2)cc1` the Activity [1] was “Dose-dependent effect”, the “inhibition (INH)” value [2] was “Not Active” and the Activity [3] was “Active”. For the same compound, the Activity [4] was “inactive”, the Activity [5] was “inactive” and the koff [6] was 0.0345 s⁻¹. For the same compound, the Activity [7] was “Active”, the Activity [8] was “Non-Toxic” and the “inhibition (INH)” value [9] was “Not Active”. The inhibition [10] was “Dose-dependent effect”, the Ratio [11] was greater than 1000 and the Activity [12] was “Non-Toxic”. For the same compound, the Activity [13] was “Dose-dependent effect”, the kon [14] was 1680 M⁻¹ s⁻¹ and the Activity [15] was “Active”. For the same compound, the K [16] was 6.38 ×10⁵ /M/s, the Activity [17] was “inactive” and the Activity [18] was “Non-Toxic”. The pKd [19] was 7.71 and the Activity [20] was “Active”.
